Test results published in BindingDB's records for doi:10.1021/jm800789h (National Cancer Institute-Frederick, 2009).
pIC50, pKd: −log10 of the molar value. *1 amine or outer side, *2 acyl side, *3 side chain or, on linkers, in order; H or OH if unused. Where a SMILES comes first, the peptide text is derived from it. [ ]: non-standard residue; d: D form. The star is where a group is joined. X2 = O=C(c1cc(N=C=S)ccc1-c1c2ccc(=O)cc-2oc2cc(O)ccc12)*; Achc(cis-1,4) = O=C([C@H]1CC[C@@H](N[*:1])CC1)[*:2]; Achc(trans-4) = O=C([C@H]1CC[C@H](N[*:1])CC1)[*:2]; Azetidine3carboxylic = O=C(C1CN([*:1])C1)[*:2]; Phac(3-amino) = O=C(Cc1cccc(N[*:1])c1)[*:2]; X3 = C=CCCN([C@@H](CC(C)C)C(=O)[*:2])[*:1]; pY = N[C@@H](Cc1ccc(OP(=O)(O)O)cc1)C(=O)O; X1 = O=C(C1CN([*:3])CCN1[*:1])[*:2]; Trx = NC[C@H]1CC[C@H](C(=O)O)CC1; X6 = O=C([C@H](O)CCN[*:1])[*:2]; X4 = O=C(CC(O)CN[*:1])[*:2]; 4Amb = NCc1ccc(C(=O)O)cc1; 4Abz = Nc1ccc(C(=O)O)cc1; NH(but-3-enyl) = C=CCCN*; Inp = O=C(O)C1CCNCC1

Molecular target: T1, SHC-transforming protein 1 (Homo sapiens, UniProt P29353)
T1 sequence (P29353 whole entry): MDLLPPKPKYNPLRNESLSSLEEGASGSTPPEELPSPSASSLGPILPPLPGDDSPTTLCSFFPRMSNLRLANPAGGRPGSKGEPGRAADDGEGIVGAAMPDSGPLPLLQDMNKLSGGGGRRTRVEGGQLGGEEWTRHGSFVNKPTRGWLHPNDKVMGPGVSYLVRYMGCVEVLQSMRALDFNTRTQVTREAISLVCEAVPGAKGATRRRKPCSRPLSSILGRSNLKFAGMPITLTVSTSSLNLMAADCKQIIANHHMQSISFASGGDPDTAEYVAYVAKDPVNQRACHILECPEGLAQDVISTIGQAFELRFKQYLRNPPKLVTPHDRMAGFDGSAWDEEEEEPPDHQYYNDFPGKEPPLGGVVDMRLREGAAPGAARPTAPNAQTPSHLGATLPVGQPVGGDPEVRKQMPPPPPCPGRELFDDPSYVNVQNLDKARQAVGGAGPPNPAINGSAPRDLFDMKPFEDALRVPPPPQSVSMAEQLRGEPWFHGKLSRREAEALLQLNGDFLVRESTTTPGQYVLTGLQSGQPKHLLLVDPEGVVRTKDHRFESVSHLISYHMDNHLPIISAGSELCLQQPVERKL
Test: Binding affinity to Shc Src homology 2 domain by fluorescence anisotropy
Method in brief: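 Direct binding: 5 nM N-terminal fluorescein-labelled peptide in 10 mM HEPES, 150 mM NaCl pH 7.5 with 10% (v/v) DMSO; Shc SH2 protein serially diluted from 100 μM. Excitation 485 nm, parallel and perpendicular emission at 535 nm. Kd from fitting anisotropy versus protein concentration to a single-site binding model.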

Row | pKd | SMILES
1 | 4.91 | CC(C)C[C@H](NC(=O)CNC(=O)[C@H](CCC(N)=O)NC(=O)[C@H](Cc1ccc(OP(=O)(O)O)cc1)NC(=O)c1ccc(CNC(=O)c2cc(N=C=S)ccc2-c2c3ccc(=O)cc-3oc3cc(O)ccc23)cc1)C(=O)N[C@@H](CO)C(N)=O [4-((2S,5S,11S,14S)-1-amino-11-(3-amino-3-oxopropyl)-14-(4-((2-(6-hydroxy-3-oxo-3H-xanthen-9-yl)-5-isothiocyanatobenzamido)methyl)benzamido)-2-(hydroxymethyl)-5-isobutyl-1,4,7,10,13-pentaoxo-3,6,9,12-tetraazapentadecan-15-yl)phenyl dihydrogen phosphate] ({X2-4Amb}-[pY]QGLS-NH2)
2 | 4.60 | CC(C)C[C@H](NC(=O)CNC(=O)[C@H](CCC(N)=O)NC(=O)[C@H](Cc1ccc(OP(=O)(O)O)cc1)NC(=O)[C@H]1CC[C@H](NC(=O)c2cc(N=C=S)ccc2-c2c3ccc(=O)cc-3oc3cc(O)ccc23)CC1)C(=O)N[C@@H](CO)C(N)=O [trans-4-((2S,5S,11S,14S)-1-amino-11-(3-amino-3-oxopropyl)-14-(4-(2-(6-hydroxy-3-oxo-3H-xanthen-9-yl)-5-isothiocyanatobenzamido)cyclohexanecarboxamido)-2-(hydroxymethyl)-5-isobutyl-1,4,7,10,13-pentaoxo-3,6,9,12-tetraazapentadecan-15-yl)phenyl dihydrogen phosphate] (X2-[Achc(trans-4)][pY]QGLS-NH2)
3 | 4.62 | CC(C)C[C@H](NC(=O)CNC(=O)[C@H](CCC(N)=O)NC(=O)[C@H](Cc1ccc(OP(=O)(O)O)cc1)NC(=O)c1ccc(NC(=O)c2cc(N=C=S)ccc2-c2c3ccc(=O)cc-3oc3cc(O)ccc23)cc1)C(=O)N[C@@H](CO)C(N)=O [4-((2S,5S,11S,14S)-1-amino-11-(3-amino-3-oxopropyl)-14-(4-(2-(6-hydroxy-3-oxo-3H-xanthen-9-yl)-5-isothiocyanatobenzamido)benzamido)-2-(hydroxymethyl)-5-isobutyl-1,4,7,10,13-pentaoxo-3,6,9,12-tetraazapentadecan-15-yl)phenyl dihydrogen phosphate] ({X2-4Abz}-[pY]QGLS-NH2)
4 | 6.11 | CC(C)C[C@H](NC(=O)CNC(=O)[C@H](CCC(N)=O)NC(=O)[C@H](Cc1ccc(OP(=O)(O)O)cc1)NC(=O)Cc1cccc(NC(=O)c2cc(N=C=S)ccc2-c2c3ccc(=O)cc-3oc3cc(O)ccc23)c1)C(=O)N[C@@H](CO)C(N)=O [4-((2S,5S,11S,14S)-1-amino-11-(3-amino-3-oxopropyl)-14-(2-(3-(2-(6-hydroxy-3-oxo-3H-xanthen-9-yl)-5-isothiocyanatobenzamido)phenyl)acetamido)-2-(hydroxymethyl)-5-isobutyl-1,4,7,10,13-pentaoxo-3,6,9,12-tetraazapentadecan-15-yl)phenyl dihydrogen phosphate] (X2-[Phac(3-amino)][pY]QGLS-NH2)
5 | 5.05 | CC(C)C[C@H](NC(=O)CNC(=O)[C@H](CCC(N)=O)NC(=O)[C@H](Cc1ccc(OP(=O)(O)O)cc1)NC(=O)[C@H](O)CCNC(=O)c1cc(N=C=S)ccc1-c1c2ccc(=O)cc-2oc2cc(O)ccc12)C(=O)N[C@@H](CO)C(N)=O [4-((2S,5S,11S,14S)-1-amino-11-(3-amino-3-oxopropyl)-14-((R)-2-hydroxy-4-(2-(6-hydroxy-3-oxo-3H-xanthen-9-yl)-5-isothiocyanatobenzamido)butanamido)-2-(hydroxymethyl)-5-isobutyl-1,4,7,10,13-pentaoxo-3,6,9,12-tetraazapentadecan-15-yl)phenyl dihydrogen phosphate] (X2-[X6][pY]QGLS-NH2)
6 | 6.30 | CC(C)C[C@H](NC(=O)CNC(=O)[C@H](CCC(N)=O)NC(=O)[C@H](Cc1ccc(OP(=O)(O)O)cc1)NC(=O)[C@H]1CC[C@@H](NC(=O)c2cc(N=C=S)ccc2-c2c3ccc(=O)cc-3oc3cc(O)ccc23)CC1)C(=O)N[C@@H](CO)C(N)=O [cis-4-((2S,5S,11S,14S)-1-amino-11-(3-amino-3-oxopropyl)-14-(4-(2-(6-hydroxy-3-oxo-3H-xanthen-9-yl)-5-isothiocyanatobenzamido)cyclohexanecarboxamido)-2-(hydroxymethyl)-5-isobutyl-1,4,7,10,13-pentaoxo-3,6,9,12-tetraazapentadecan-15-yl)phenyl dihydrogen phosphate] (X2-[Achc(cis-1,4)][pY]QGLS-NH2)
7 | 4.74 | CC(C)C[C@H](NC(=O)CNC(=O)[C@H](CCC(N)=O)NC(=O)[C@H](Cc1ccc(OP(=O)(O)O)cc1)NC(=O)[C@H]1CC[C@H](CNC(=O)c2cc(N=C=S)ccc2-c2c3ccc(=O)cc-3oc3cc(O)ccc23)CC1)C(=O)N[C@@H](CO)C(N)=O [trans-4-((2S,5S,11S,14S)-1-amino-11-(3-amino-3-oxopropyl)-14-(4-((2-(6-hydroxy-3-oxo-3H-xanthen-9-yl)-5-isothiocyanatobenzamido)methyl)cyclohexanecarboxamido)-2-(hydroxymethyl)-5-isobutyl-1,4,7,10,13-pentaoxo-3,6,9,12-tetraazapentadecan-15-yl)phenyl dihydrogen phosphate] ({X2-Trx}-[pY]QGLS-NH2)
8 | 5.02 | CC(C)C[C@H](NC(=O)CNC(=O)[C@H](CCC(N)=O)NC(=O)[C@H](Cc1ccc(OP(=O)(O)O)cc1)NC(=O)C1CN(C(=O)c2cc(N=C=S)ccc2-c2c3ccc(=O)cc-3oc3cc(O)ccc23)CCN1)C(=O)N[C@@H](CO)C(N)=O (stereo partly drawn) [4-((2S,5S,11S,14S)-1-amino-11-(3-amino-3-oxopropyl)-14-(4-(2-(6-hydroxy-3-oxo-3H-xanthen-9-yl)-5-isothiocyanatobenzoyl)piperazine-2-carboxamido)-2-(hydroxymethyl)-5-isobutyl-1,4,7,10,13-pentaoxo-3,6,9,12-tetraazapentadecan-15-yl)phenyl dihydrogen phosphate] (H-[X1](X2)[pY]QGLS-NH2)
9 | 5.07 | CC(C)C[C@H](NC(=O)CNC(=O)[C@H](CCC(N)=O)NC(=O)[C@H](Cc1ccc(OP(=O)(O)O)cc1)NC(=O)CC(O)CNC(=O)c1cc(N=C=S)ccc1-c1c2ccc(=O)cc-2oc2cc(O)ccc12)C(=O)N[C@@H](CO)C(N)=O (stereo partly drawn) [4-((2S,5S,11S,14S)-1-amino-11-(3-amino-3-oxopropyl)-14-(3-hydroxy-4-(2-(6-hydroxy-3-oxo-3H-xanthen-9-yl)-5-isothiocyanatobenzamido)butanamido)-2-(hydroxymethyl)-5-isobutyl-1,4,7,10,13-pentaoxo-3,6,9,12-tetraazapentadecan-15-yl)phenyl dihydrogen phosphate] (X2-[X4][pY]QGLS-NH2)
10 | 5.28 | CC(C)C[C@H](NC(=O)CNC(=O)[C@H](CCC(N)=O)NC(=O)[C@H](Cc1ccc(OP(=O)(O)O)cc1)NC(=O)C1CN(C(=O)c2cc(N=C=S)ccc2-c2c3ccc(=O)cc-3oc3cc(O)ccc23)C1)C(=O)N[C@@H](CO)C(N)=O [4-((2S,5S,11S,14S)-1-amino-11-(3-amino-3-oxopropyl)-14-(1-(2-(6-hydroxy-3-oxo-3H-xanthen-9-yl)-5-isothiocyanatobenzoyl)azetidine-3-carboxamido)-2-(hydroxymethyl)-5-isobutyl-1,4,7,10,13-pentaoxo-3,6,9,12-tetraazapentadecan-15-yl)phenyl dihydrogen phosphate] (X2-[Azetidine3carboxylic][pY]QGLS-NH2)
11 | 4.85 | CC(C)C[C@H](NC(=O)CNC(=O)[C@H](CCC(N)=O)NC(=O)[C@H](Cc1ccc(OP(=O)(O)O)cc1)NC(=O)C1CCN(C(=O)c2cc(N=C=S)ccc2-c2c3ccc(=O)cc-3oc3cc(O)ccc23)CC1)C(=O)N[C@@H](CO)C(N)=O [4-((2S,5S,11S,14S)-1-amino-11-(3-amino-3-oxopropyl)-14-(1-(2-(6-hydroxy-3-oxo-3H-xanthen-9-yl)-5-isothiocyanatobenzoyl)piperidine-4-carboxamido)-2-(hydroxymethyl)-5-isobutyl-1,4,7,10,13-pentaoxo-3,6,9,12-tetraazapentadecan-15-yl)phenyl dihydrogen phosphate] ({X2-Inp}-[pY]QGLS-NH2)

Molecular target: T1, SHC-transforming protein 1
Test: Displacement of FITC-tagged NH-(CH2)4-CO-phospho-tyrosine-glutamine-glycine-leucine-serine-amide from Shc Src homology 2 domain by fluorescence anisotropy competition assay
Method in brief: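 Competition: preformed complex of 2 μM Shc SH2 protein with 10 nM FITC-labelled reference peptide in HEPES/NaCl pH 7.5 buffer, 10% DMSO; unlabelled peptides serially diluted from 500 μM. Anisotropy read at 485/535 nm. Fractional binding fitted with an order-3 spline with three knots; IC50 taken where the spline reaches one half.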

Row | pIC50 | SMILES
12 | 4.08 | C=CCCNC(=O)[C@H](CC(C)C)N(CCC=C)C(=O)CNC(=O)[C@H](CCC(N)=O)NC(=O)[C@H](Cc1ccc(OP(=O)(O)O)cc1)NC(C)=O [4-((2S,5S,11S)-2-acetamido-5-(3-amino-3-oxopropyl)-10-(but-3-enyl)-11-isobutyl-3,6,9,12-tetraoxo-4,7,10,13-tetraazaheptadec-16-enyl)phenyl dihydrogen phosphate]
13 | 4.05 | C=CCCNC(=O)[C@H](CO)NC(=O)[C@H](CC(C)C)N(CCC=C)C(=O)CNC(=O)[C@H](CCC(N)=O)NC(=O)[C@H](Cc1ccc(OP(=O)(O)O)cc1)NC(C)=O [4-((2S,5S,11S,14S)-2-acetamido-5-(3-amino-3-oxopropyl)-10-(but-3-enyl)-14-(hydroxymethyl)-11-isobutyl-3,6,9,12,15-pentaoxo-4,7,10,13,16-pentaazaicos-19-enyl)phenyl dihydrogen phosphate] (Ac-[pY]QG[X3]S-{NH(but-3-enyl)})
